# Laboratory results reported in the array DNA melting data of Ke et al. (doi:10.1101/2024.01.08.574731).
# Key:
# [1] = folding enthalpy; higher = less favourable; fluorescence melt of hairpins on a sequencing array, two-state fit; settings: sodium 0.088 M
# Outline: (§1)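 Hairpins were imaged by Cy3 fluorescence on a sequenced MiSeq flow cell with annealed Cy3 and quencher oligos, in 50 mM Na-HEPES pH 8.0, 25 mM NaCl, in 2.5 °C steps up to 60 °C. Bootstrapped two-state fits of normalised signals gave melting temperature and folding enthalpy. Four replicates were combined by inverse variance, and fitted temperatures were raised by 9.35 °C to match UV melts.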
# [2] = melting temperature; fluorescence melt of hairpins on a sequencing array, two-state fit, raised by 9.35 °C to match UV melts; settings: sodium 0.088 M
# Outline: as §1
Sequence,folding enthalpy [1] [kcal/mol],Tm [2] [°C]
GGGCACGGAAACGTGTCC ((.((((....)))).)),-40.8,63.4
GACTACCGAAAGGTGGTC (((.(((....))).))),-38.6,58.4
GCCTTCCCGAAAGGGGGC (((..(((....)))))),-17.2,47.7
GGGAGCGAAAGCTTCCC ((((((....))).))),-20.5,61.7
GGGTCCGAAAGGATTCCC ((((((....)))..))),-22.2,44.1
GCCGCTCGAAAGAGGGC (((.(((....)))))),-22.9,55.2
GAGCACGAAAGTGCGCTC ((((((....)))..))),-12.5,67.2
GATCAAATCCTTGATC ((((((....)))))),-35.8,42.1
GGACCTGAAAAGGTCC ((((((....)))))),-34.4,68.2
GTGACCGAAAGGTCCCAC ((((((....)))..))),-8.57,35.9
GAGACTGGAAACAGTTTC ((.((((....)))).)),-29.6,38.8
CCTCAGAAATGAGG (((((....))))),-19.7,45.2
GATCCTCGTGAGGATC ((((((....)))))),-36.6,61.5
GCGTATGAACGC ((((....)))),-18.9,52
GTGATAGCGAAAGCTCAC (((..(((....)))))),-18.9,44.9
GCACGCCCGAAAGGGTGC (((..(((....)))))),-11.8,49.9
GATCTATTCTAGATC ((((((...)))))),-27.6,41.3
GTGATTGGAAACAATCGC (.(((((....))))).),-40.7,49.1
GTCCACGAAAGTGTAGAC ((((((....)))..))),-20.1,38.9
GCTTAGCGAAAGCATAGC (((..((....))..))),-16.8,45.7
GTGGCCGAAAGGCCGCAC ((((((....)))..))),-9.1,62.9
GATAACGAAAGTTCATC ((((((....))).))),-10.4,26.2
GAATCTGAAAAGATTC ((((((....)))))),-36.8,49.8

Sequence,folding enthalpy [1] [kcal/mol],Tm [2] [°C]
GGCACCGAAAGGTCCGCC ((((((....)))..))),-20.4,55.2
GCGCTTCCGAAAGGACGC (((..(((....)))))),-20.3,52
TTGAGGAAACTCAA (((((....))))),-15.6,35.3
GTACTTCCGAAAGGATAC (((..(((....)))))),-10.3,24.9
GCGAGGCGAAAGCTCCGC (((..((....))..))),-25.2,60
GCGGGACGCCGC ((((....)))),-13.9,66.2
GAGCGGCGAAAGCCCTC (((.(((....)))))),-16.1,53
GAAGACGAAAGTCAGTTC ((((((....)))..))),-15,24
GTTTAGCGAAAGCTAAC (((.(((....)))))),-11.7,44.1
GGTTTACGAAAGTAGACC (((.(((....))).))),-34.9,51
GAGTATGGAAACATATTC ((.((((....)))).)),-21.2,30.8
GCTAATGGAAACATCAGC (((.(((....))).))),-22.2,32.5
GTATTACGAAAGTATTAC (((.(((....))).))),-28.4,34.8
GACATCCGAAAGGAAGTC (((.(((....))).))),-36.6,48.8
GATCACGAAAGTGTATC ((((((....))).))),-20.6,44
GTTTCCGAAAGGATAAAC ((((((....)))..))),-15.8,29.7
GGAATCGAAAGATATTCC ((((((....)))..))),-16,29.7
GCGTTACTACGC ((((....)))),-26.7,54.8
GAACATGAAAATGTTC ((((((....)))))),-28.9,52
GGTCCCGAAAGGGCCACC ((((((....)))..))),-11.7,55
GGATGAGGAAACTCATTC (.(((((....))))).),-23.7,41.6
GATCCTATATAGGATC ((((((....)))))),-46.7,52.3
GGGCGGCGAAAGCCCCCC (((.(((....))).))),-16.6,63.9

Sequence,folding enthalpy [1] [kcal/mol],Tm [2] [°C]
GTAGCTGCGAAAGCATAC (((..(((....)))))),-10.1,31.3
GGTTATCGAAAGATTACC (((.(((....))).))),-31.1,43.5
GCCCCGCGAAAGCGTTGC ((..(((....)))..)),-9.75,33.5
GCATCGCGAAAGCAATGC ((((.((....)).)))),-24.6,60.2
CGCTGACGGAAACGTGCG (((..(((....)))))),-26.1,47.5
GTGGTTGGAAACGACTAC ((.((.(....).)).)),-25.7,41.8
GTACACACGAAAGTGTAC (((..(((....)))))),-16.6,46.5
GTCCACGCGAAAGCGGAC (((..(((....)))))),-12.9,45.8
CTGACGAAAGTCAG (((((....))))),-29,65
GGGTCAGGAAACTGGCTC (.(.(((....))).).),-24.5,39.8
GTGACAGGAAACTGTTGC (..((((....))))..),-20.8,37.3
GATCTGTACGCAGATC ((((((....)))))),-44.9,54.4
GATCAGTAAACTGATC ((((((....)))))),-37.4,50.8
GATCCAGCAATGGATC ((((((....)))))),-41.6,56.8
GATCTTTAAAAAGATC ((((((....)))))),-34.8,40.5
GCCACGGGAAACCGTAGC ((.((((....)))).)),-23.2,46.6
GGTTACGGAAACGTGACC (((.(((....))).))),-36.4,53.4
GAAGTGGAAACACTTC ((((((....)))))),-33.7,54
GGTTTCGAAAGAAGACC ((((((....))).))),-19.5,36.8
GATCGTACGAACGATC ((((((....)))))),-34.3,53.3
GTCGGTGGAAACATCGAC ((((.((....)).)))),-45.1,53.9
GCACGAGGAAACCCGTAC (.(((.(....).))).),-6.61,21.9
GCTAGTCGAAAGACGAGC (((.(((....))).))),-35.4,57.6

Sequence,folding enthalpy [1] [kcal/mol],Tm [2] [°C]
GGAATCGAAAGATACTCC ((((((....)))..))),-9.63,24.7
GATCACGGGCGTGATC ((((((....)))))),-40.4,57.8
GTTAGGCGAAAGCCCAAC (((.(((....))).))),-13.8,37.2
GGGGAAGGAAACTCCCCC ((((.((....)).)))),-24.8,46.9
GATCTGTAACCAGATC ((((((....)))))),-29.3,46.8
GTCGATCGAAAGATAGAC (((.(((....))).))),-42.7,50.4
GTCTTTGAAAAAAGAC ((((((....)))))),-31.1,48
GCTTAGCGAAAGCCGAGC (((..((....))..))),-15.8,42
GCGTTCGAAAGAAAACGC ((((((....)))..))),-27.3,49
GTAGGCCGAAAGGCATAC (((.(((....))).))),-33.2,61.9
GAGTGCGAAAGCATCCTC ((((((....)))..))),-10.2,33
GATCAGGAATCTGATC ((((((....)))))),-41.8,54.8
GTCCTCGGAAACGGGGAC ((((.((....)).)))),-45.3,55.7
GCTAATGCGAAAGCAAGC (((..(((....)))))),-16.4,36.1
GGTCCGGGAAACTGGGCC ((.((.(....).)).)),-35.4,51.7
GATCAGCCTACTGATC ((((((....)))))),-35.2,49.9
GCCATCGAAAGATTGGGC ((((((....)))..))),-26.8,44.1
GCTTTACGAAAGTACAGC (((.(((....))).))),-28.6,44.8
GATCTAGTAATAGATC ((((((....)))))),-35.8,47.9
GTTGTACGAAAGTAAAAC (((.(((....))).))),-26.7,38.8
GATCGGTACGCCGATC ((((((....)))))),-38.6,63.6
GGGCACGAAAGTGGACCC ((((((....)))..))),-17.9,53.6
GGATATGGAAACACATCC ((((.((....)).)))),-26.3,31.5
